Experimental data: ChEMBL document CHEMBL1124944, “Synthesis and in vitro evaluation of some modified 4-thiopyrimidine nucleosides for prevention or reversal of AIDS-associated neurological disorders” (J Med Chem, 1990)

Assays:
[1] = Ratio of PNS to the PN (Partition coefficient ratio between thio analogue to its oxo analogue)
How it was run: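 Partitioning was between equal volumes of 1-octanol and 100 mM sodium phosphate pH 7.0. Phases were separated by centrifugation and each phase was quantified by UV absorbance at a wavelength chosen from spectra. The ratio is the thio analogue's partition coefficient over that of its oxo parent.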

MT2 [2] = assay: Concentration of the drug resulting in 50% growth inhibition of normal, uninfected cells against HIV-1 replication in MT-2 cells.; format: functional, cell-based; conditions: Homo sapiens
How it was run: (§1)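 NCI cytoprotection screen: HIV added at low amounts to T4 lymphoid cells (MT-2 or CEM), allowing at least two complete replication cycles to produce cell killing. […] An AZT-treated positive control was run alongside under identical conditions.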

CCRF-CEM [3] = assay: Concentration of the drug resulting in 50% reduction of the viral cytopathic effect against HIV-1 replication in CEM cells.; format: functional, cell-based; conditions: Homo sapiens; how it was run: as §1
CCRF-CEM [4] = assay: Concentration of the drug resulting in 50% growth inhibition of normal, uninfected cells against HIV-1 replication in CEM cells.; format: functional, cell-based; conditions: Homo sapiens; how it was run: as §1
MT2 [5] = assay: Concentration of the drug resulting in 50% reduction of the viral cytopathic effect against HIV-1 replication in MT-2 cells.; format: functional, cell-based; conditions: Homo sapiens; how it was run: as §1
Deoxycytidine kinase = Deoxycytidine kinase (Homo sapiens, UniProt P27707); assay: Inhibitory affect against rabbit deoxycytidine kinase and represented as molt/4F kinase.; design: species or system Oryctolagus cuniculus; conditions: target entry is the homologue from another species
Sequence of Deoxycytidine kinase (P27707 whole entry): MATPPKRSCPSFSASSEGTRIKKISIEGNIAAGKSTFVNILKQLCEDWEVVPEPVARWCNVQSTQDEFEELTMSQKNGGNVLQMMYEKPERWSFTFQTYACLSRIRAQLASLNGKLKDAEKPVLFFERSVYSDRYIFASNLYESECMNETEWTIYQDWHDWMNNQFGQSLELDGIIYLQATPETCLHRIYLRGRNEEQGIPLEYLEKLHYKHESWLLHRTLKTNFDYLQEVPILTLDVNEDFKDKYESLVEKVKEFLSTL

P ratio [1]	EC50 (CCRF-CEM [3])	EC50 (MT2 [5])	Ki (Deoxycytidine kinase)	SMILES	IC50 (MT2 [2])	IC50 (CCRF-CEM [4])
6.41	31 µM	39 µM		Cc1cn([C@H]2CC[C@@H](CO)O2)c(=O)[nH]c1=S	90 µM	93 µM
1.23				O=c1[nH]c(=S)ccn1[C@H]1C=C[C@@H](CO)O1		
	0.8 µM	2 µM		Cc1cn([C@H]2C=C[C@@H](CO)O2)c(=O)[nH]c1=O [STAVUDINE]	71 µM	235 µM
5.39	39 µM	27 µM		Cc1cn([C@H]2C=C[C@@H](CO)O2)c(=O)[nH]c1=S	> 80 µM	> 430 µM

Further lines, the compound ahead of its results:

SMILES	P ratio [1]	EC50 (CCRF-CEM [3])	EC50 (MT2 [5])	Ki (Deoxycytidine kinase)	IC50 (MT2 [2])	IC50 (CCRF-CEM [4])
Cc1cn([C@H]2C[C@H](N=[N+]=[N-])[C@@H](CO)O2)c(=O)[nH]c1=S	6.99					
Cc1cn([C@H]2C[C@H](N=[N+]=[N-])[C@@H](CO)O2)c(=O)[nH]c1=O [ZIDOVUDINE]		0.00032 µM	0.18 µM		> 970 µM	> 100 µM
Nc1ccn([C@H]2C=C[C@@H](CO)O2)c(=O)n1				4600 µM		
O=c1[nH]c(=S)ccn1[C@H]1CC[C@@H](CO)O1	1.56					
